According to ChEMBL document CHEMBL2010703, “Synthesis and structure-activity relationship studies of 3-biaryl-8-oxabicyclo[3.2.1]octane-2-carboxylic acid methyl esters” (Bioorg Med Chem, 2012):

How the values were obtained:
[1] = species on record: Macaca mulatta; experiment: Binding affinity to rhesus monkey DAT
How it was run: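 Monkey striatal tissue; each compound tested 2–5 times. Competition binding used a fixed radioligand concentration against a range of test-drug concentrations.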

[2] = target: Sodium-dependent dopamine transporter (Homo sapiens) (UniProt Q01959); experiment: Displacement of [3H]WIN 35,428 from human dopamine active transporter
Sodium-dependent dopamine transporter (Homo sapiens), sequence (Q01959 whole entry): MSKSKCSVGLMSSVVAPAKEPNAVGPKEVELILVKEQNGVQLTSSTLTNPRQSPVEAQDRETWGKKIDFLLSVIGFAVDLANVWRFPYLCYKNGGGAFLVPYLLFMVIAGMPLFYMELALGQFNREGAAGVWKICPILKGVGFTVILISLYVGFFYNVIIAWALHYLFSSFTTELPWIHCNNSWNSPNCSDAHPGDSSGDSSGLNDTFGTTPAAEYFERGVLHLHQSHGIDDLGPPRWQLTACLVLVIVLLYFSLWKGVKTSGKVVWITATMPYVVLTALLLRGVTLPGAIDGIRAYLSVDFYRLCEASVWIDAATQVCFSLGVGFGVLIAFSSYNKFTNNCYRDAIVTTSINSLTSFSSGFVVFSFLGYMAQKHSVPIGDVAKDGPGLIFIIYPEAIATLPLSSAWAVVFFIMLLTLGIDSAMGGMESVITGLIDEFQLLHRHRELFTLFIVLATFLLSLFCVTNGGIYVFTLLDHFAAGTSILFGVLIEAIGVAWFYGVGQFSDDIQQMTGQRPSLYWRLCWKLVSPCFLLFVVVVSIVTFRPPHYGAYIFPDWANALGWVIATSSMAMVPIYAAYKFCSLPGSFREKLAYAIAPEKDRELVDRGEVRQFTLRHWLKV
How it was run: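 A fixed radioligand concentration was run against a range of test-drug concentrations, and IC50 was read. Racemic compounds. Values are means of two or more independent experiments, each in triplicate.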

[3] = species on record: Homo sapiens; experiment: Selectivity ratio of IC50 for human DAT to IC50 for human SERT

SMILES	Activity [1] [nM]	inhibition [2]	Ratio IC50 [3]
COC(=O)[C@H]1[C@@H](c2ccc(F)cc2)C[C@@H]2CC[C@H]1N2C	12.9	–	–
COC(=O)[C@@H]1C2CCC(C[C@@H]1c1cc3ccccc3[nH]1)O2 (mixture of isomers)	–	Dose-dependent effect	0.2
COC(=O)[C@@H]1C2CCC(C[C@@H]1c1ccc(-c3cccn3C)cc1)O2 (mixture of isomers)	–	Dose-dependent effect	> 2
COC(=O)[C@@H]1C2CCC(C[C@@H]1c1ccc(-c3ccco3)cc1)O2 (mixture of isomers)	–	Dose-dependent effect	2
COC(=O)[C@@H]1C2CCC(C[C@H]1c1cc3ccccc3s1)O2 (mixture of isomers)	–	Dose-dependent effect	–
COC(=O)[C@@H]1C2CCC(C[C@H]1c1ccc(-c3cccn3C)cc1)O2 (mixture of isomers)	–	Dose-dependent effect	> 2.5
COC(=O)[C@@H]1C2CCC(C[C@H]1c1ccc(-c3ccco3)cc1)O2 (mixture of isomers)	–	Dose-dependent effect	4
COC(=O)[C@@H]1C2CCC(C[C@H]1c1ccc(-c3cccs3)cc1)O2 (mixture of isomers)	–	Dose-dependent effect	10
COC(=O)[C@@H]1C2CCC(C[C@H]1c1ccc(-c3nccs3)cc1)O2 (mixture of isomers)	–	Dose-dependent effect	> 7
COC(=O)[C@@H]1C2CCC(C[C@H]1c1cccs1)O2 (mixture of isomers)	–	Dose-dependent effect	1
COC(=O)[C@H]1C2CCC(C[C@@H]1c1cc3ccccc3[nH]1)O2 (mixture of isomers)	–	Dose-dependent effect	0.4
COC(=O)[C@H]1C2CCC(C[C@@H]1c1cc3ccccc3s1)O2 (mixture of isomers)	–	Dose-dependent effect	–
COC(=O)[C@H]1C2CCC(C[C@@H]1c1cccs1)O2 (mixture of isomers)	–	Dose-dependent effect	1
COC(=O)[C@H]1C2CCC(C[C@H]1c1cc3ccccc3[nH]1)O2 (mixture of isomers)	–	Dose-dependent effect	< 0.3
COC(=O)[C@H]1C2CCC(C[C@H]1c1cc3ccccc3o1)O2 (mixture of isomers)	–	Dose-dependent effect	< 0.04
COC(=O)[C@H]1C2CCC(C[C@H]1c1ccc(-c3ccccc3)o1)O2 (mixture of isomers)	–	Dose-dependent effect	< 2
COC(=O)[C@H]1C2CCC(C[C@H]1c1cccc(-c3nccs3)c1)O2 (mixture of isomers)	–	Dose-dependent effect	1
COC(=O)C1=C(c2cc3ccccc3o2)CC2CCC1O2 (racemic)	–	Dose-dependent effect	< 0.1
COC(=O)C1=C(c2cc3ccccc3s2)CC2CCC1O2 (racemic)	–	Dose-dependent effect	< 0.004
COC(=O)C1=C(c2ccc(-c3ccccc3)n2C)CC2CCC1O2 (racemic)	–	Dose-dependent effect	1
COC(=O)C1=C(c2ccc(-c3ccccc3)o2)C[C@@H]2CC[C@H]1O2 (racemic)	–	Dose-dependent effect	1
COC(=O)C1=C(c2ccc(-c3ccccc3)s2)CC2CCC1O2 (racemic)	–	Dose-dependent effect	1
COC(=O)C1=C(c2cccc(-c3cccn3C)c2)CC2CCC1O2 (racemic)	–	Dose-dependent effect	> 14
COC(=O)C1=C(c2ccco2)C[C@@H]2CC[C@H]1O2 (racemic)	–	Dose-dependent effect	1
COC(=O)C1=C(c2cccs2)C[C@@H]2CC[C@H]1O2 (racemic)	–	Dose-dependent effect	1
O=C1C2=C(CC3CCC2O3)c2cc3ccccc3n21 (racemic)	–	Dose-dependent effect	1
